Experimental data reported in ChEMBL document CHEMBL4266027, “Cyanobufalins: Cardioactive Toxins from Cyanobacterial Blooms” (J Nat Prod, 2018).

What was measured:
[1] = system: SK-OV-3; assay: Cytotoxicity against human SKOV3 cells assessed as decrease in cell viability after 72 hrs by MTS assay; type: functional, cell-based; settings: SK-OV-3, 72 h
In short: (§1)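 Cell proliferation assay using the MTS reagent. Compounds were tested as a dilution series, and EC50 values were derived from the concentration–response data.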

[2] = system: HCT-116; assay: Cytotoxicity against human HCT116 cells assessed as decrease in cell viability after 72 hrs by MTS assay; type: functional, cell-based; settings: HCT-116, 72 h; in short: as §1
[3] = system: HepG2; assay: Cytotoxicity against human HepG2 cells assessed as decrease in cell viability after 72 hrs by MTS assay; type: functional, cell-based; settings: HepG2, 72 h; in short: as §1
[4] = system: MES-SA; assay: Cytotoxicity against human MESSA cells assessed as decrease in cell viability after 72 hrs by MTS assay; type: functional, cell-based; in short: as §1
[5] = system: MES-SA/Dx5; assay: Cytotoxicity against human MES-SA/Dx5 cells assessed as decrease in cell viability after 72 hrs by MTS assay; type: functional, cell-based; settings: MES-SA/Dx5, 72 h; in short: as §1
[6] = system: 786-0; assay: Cytotoxicity against human 786-O cells assessed as decrease in cell viability after 72 hrs by MTS assay; type: functional, cell-based; settings: 786-0, 72 h; in short: as §1
[7] = system: MCF7; assay: Cytotoxicity against human MCF7 cells assessed as decrease in cell viability after 72 hrs by MTS assay; type: functional, cell-based; settings: MCF7, 72 h; in short: as §1
[8] = system: BXPC-3; assay: Cytotoxicity against human BxPC3 cells assessed as decrease in cell viability after 72 hrs by MTS assay; type: functional, cell-based; settings: BXPC-3, 72 h; in short: as §1
[9] = system: U-87 MG; assay: Cytotoxicity against human U87MG cells assessed as decrease in cell viability after 72 hrs by MTS assay; type: functional, cell-based, U-87MG ATCC; in short: as §1
[10] = system: NCI-H1975; assay: Cytotoxicity against human NCI-H1975 cells assessed as decrease in cell viability after 72 hrs by MTS assay; type: functional, cell-based; settings: NCI-H1975, 72 h; in short: as §1
[11] = system: HUVEC; assay: Cytotoxicity against human HUVEC cells assessed as decrease in cell viability after 72 hrs by MTS assay; type: cell-based; in short: as §1
[12] = system: CCRF S-180; assay: Cytotoxicity against mouse S180 cells assessed as decrease in cell viability after 72 hrs by MTS assay; type: functional, cell-based; settings: CCRF S-180, 72 h; in short: as §1

Structure (SMILES): CC1(C)[C@H]2OC(=O)O[C@H]2[C@@H](O)[C@]2(C=O)[C@H]3CC[C@]4(C)[C@@H](c5ccc(=O)oc5)[C@@H](Cl)C[C@]4(O)C3=CC[C@@H]12
- EC50 [1]: 0.53 µM
- EC50 [2]: 0.61 µM
- EC50 [3]: 1.3 µM
- EC50 [4]: 0.94 µM
- EC50 [5]: 0.72 µM
- EC50 [6]: 0.35 µM
- EC50 [7]: 0.96 µM
- EC50 [8]: 1 µM
- EC50 [9]: 0.61 µM
- EC50 [10]: 0.59 µM
- EC50 [11]: 0.8 µM
- EC50 [12]: > 20 µM
